The text below walks through data of ChEMBL document CHEMBL1131143, “Predictive models for GABAA/benzodiazepine receptor subtypes: studies of quantitative structure-activity relationships for imidazobenzodiazepines at five recombinant GABAA/benzodiazepine receptor subtypes [alphaxbeta3gamma2 (x = 1-3, 5, and 6)] via comparative molecular field analysis” (J Med Chem, 1998).

What all share (type): protein-complex assay
Experiment [1] has as its target T1, GABA-A receptor; alpha-2/beta-3/gamma-2 (Homo sapiens, UniProt P18507+P28472+P47869).
T1 sequence (P18507 whole entry): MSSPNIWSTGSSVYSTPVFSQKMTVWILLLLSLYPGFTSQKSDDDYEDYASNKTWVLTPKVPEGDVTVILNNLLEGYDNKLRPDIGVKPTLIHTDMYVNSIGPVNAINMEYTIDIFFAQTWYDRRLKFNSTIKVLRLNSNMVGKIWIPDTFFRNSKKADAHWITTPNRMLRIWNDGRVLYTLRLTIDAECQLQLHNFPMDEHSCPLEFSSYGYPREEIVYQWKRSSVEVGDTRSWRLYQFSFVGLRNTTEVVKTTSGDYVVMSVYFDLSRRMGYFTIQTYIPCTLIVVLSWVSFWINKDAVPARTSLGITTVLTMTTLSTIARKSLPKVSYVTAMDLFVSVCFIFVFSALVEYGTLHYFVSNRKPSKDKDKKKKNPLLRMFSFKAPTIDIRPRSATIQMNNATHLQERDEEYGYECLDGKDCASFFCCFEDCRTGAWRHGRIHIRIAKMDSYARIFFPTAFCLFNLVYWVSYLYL
T1 sequence (P28472 whole entry): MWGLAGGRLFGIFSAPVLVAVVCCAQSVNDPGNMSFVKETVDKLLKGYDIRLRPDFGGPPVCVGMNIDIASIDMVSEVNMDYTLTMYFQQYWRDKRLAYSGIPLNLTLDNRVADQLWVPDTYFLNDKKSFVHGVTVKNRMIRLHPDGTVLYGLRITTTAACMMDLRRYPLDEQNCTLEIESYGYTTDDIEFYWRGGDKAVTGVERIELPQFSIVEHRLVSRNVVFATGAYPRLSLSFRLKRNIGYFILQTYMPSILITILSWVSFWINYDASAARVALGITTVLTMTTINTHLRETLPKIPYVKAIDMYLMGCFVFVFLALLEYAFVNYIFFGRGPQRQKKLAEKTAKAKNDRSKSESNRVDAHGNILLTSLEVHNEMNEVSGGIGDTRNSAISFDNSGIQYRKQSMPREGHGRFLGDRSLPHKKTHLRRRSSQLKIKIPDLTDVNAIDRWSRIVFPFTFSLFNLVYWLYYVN
T1 sequence (P47869 whole entry): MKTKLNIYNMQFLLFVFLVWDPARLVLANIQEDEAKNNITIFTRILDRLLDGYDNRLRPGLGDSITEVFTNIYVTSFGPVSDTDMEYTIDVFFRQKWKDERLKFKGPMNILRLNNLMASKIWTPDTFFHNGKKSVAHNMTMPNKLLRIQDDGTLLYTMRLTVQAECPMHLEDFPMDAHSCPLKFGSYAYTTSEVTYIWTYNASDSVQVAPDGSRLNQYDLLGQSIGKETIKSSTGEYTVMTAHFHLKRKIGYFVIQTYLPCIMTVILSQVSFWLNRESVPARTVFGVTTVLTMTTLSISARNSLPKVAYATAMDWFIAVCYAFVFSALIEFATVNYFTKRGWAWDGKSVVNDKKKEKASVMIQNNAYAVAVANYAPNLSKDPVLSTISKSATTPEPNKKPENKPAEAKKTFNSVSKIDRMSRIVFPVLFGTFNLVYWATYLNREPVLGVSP
In words: Binding affinity for alpha-2-beta-3-gamma-2 GABA-A benzodiazepine receptor subunits.

Experiment [2] has as its target T2, GABA-A receptor; alpha-6/beta-3/gamma-2 (Homo sapiens, UniProt P18507+P28472+Q16445). In words: Binding affinity against Gamma-aminobutyric acid A receptor alpha-6-beta-3-gamma-2. The method in brief: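 Cells scraped into PBS, spun at 3000g, resuspended in 10 mM KH₂PO₄/100 mM KCl pH 7.4. Nonspecific binding with 10⁻⁵ M diazepam; 1 h to equilibrium at 4 °C; filtration, ice-cold buffer wash, scintillation counting.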

In experiment [3] the target is T3, GABA-A receptor; alpha-3/beta-3/gamma-2 (Homo sapiens, UniProt P18507+P28472+P34903).
T3 sequence (P18507 whole entry): T1 sequence (P18507 whole entry)
T3 sequence (P28472 whole entry): T1 sequence (P28472 whole entry)
T3 sequence (P34903 whole entry): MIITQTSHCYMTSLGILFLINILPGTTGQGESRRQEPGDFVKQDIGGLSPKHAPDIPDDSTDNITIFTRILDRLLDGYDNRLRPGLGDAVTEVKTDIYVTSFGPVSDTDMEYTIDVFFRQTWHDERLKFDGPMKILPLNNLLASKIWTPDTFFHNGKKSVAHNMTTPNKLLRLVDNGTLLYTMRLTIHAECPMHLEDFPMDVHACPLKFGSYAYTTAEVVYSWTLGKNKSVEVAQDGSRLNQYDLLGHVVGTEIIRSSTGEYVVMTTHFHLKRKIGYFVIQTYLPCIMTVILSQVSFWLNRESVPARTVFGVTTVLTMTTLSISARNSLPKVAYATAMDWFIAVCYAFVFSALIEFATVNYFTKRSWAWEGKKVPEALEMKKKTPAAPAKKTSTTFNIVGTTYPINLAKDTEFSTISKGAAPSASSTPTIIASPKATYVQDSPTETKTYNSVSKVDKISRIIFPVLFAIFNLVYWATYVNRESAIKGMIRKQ
Put plainly: Binding affinity against alpha-3-beta-3-gamma-2 GABAA/BzR receptor subtype.

Experiment [4] addresses T2, GABA-A receptor; alpha-6/beta-3/gamma-2. Put plainly: Inhibition of Gamma-aminobutyric acid A receptor alpha-6-beta-3-gamma-2 at 1 uM. The method in brief: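 Competition binding on Ltk⁻ cells expressing human α6β3γ2, radioligand [³H]Ro 15-4513. Cells scraped into PBS, spun at 3000g, resuspended in 10 mM KH₂PO₄/100 mM KCl pH 7.4. Nonspecific binding with 10⁻⁵ M diazepam; 1 h to equilibrium at 4 °C; filtration, ice-cold buffer wash, scintillation counting.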

Experiment [5] has as its target GABA-A receptor; alpha-3/beta-3/gamma-2 (Homo sapiens) (UniProt P18507+P28472+P34903). In words: Inhibition of GABA-A benzodiazepine receptor alpha-3-beta-3-gamma-2 subunits at 1 uM.
The target in experiment [6] is GABA-A receptor; alpha-2/beta-3/gamma-2 (Homo sapiens) (UniProt P18507+P28472+P47869). Put plainly: Inhibition of GABA-A benzodiazepine receptor alpha-2-beta-3-gamma-2 subunits at 1 uM.
Experiment [7] addresses T4, GABA-A receptor; alpha-5/beta-3/gamma-2 (Homo sapiens, UniProt P18507+P28472+P31644).
T4 sequence (P18507 whole entry): T1 sequence (P18507 whole entry)
T4 sequence (P28472 whole entry): T1 sequence (P28472 whole entry)
T4 sequence (P31644 whole entry): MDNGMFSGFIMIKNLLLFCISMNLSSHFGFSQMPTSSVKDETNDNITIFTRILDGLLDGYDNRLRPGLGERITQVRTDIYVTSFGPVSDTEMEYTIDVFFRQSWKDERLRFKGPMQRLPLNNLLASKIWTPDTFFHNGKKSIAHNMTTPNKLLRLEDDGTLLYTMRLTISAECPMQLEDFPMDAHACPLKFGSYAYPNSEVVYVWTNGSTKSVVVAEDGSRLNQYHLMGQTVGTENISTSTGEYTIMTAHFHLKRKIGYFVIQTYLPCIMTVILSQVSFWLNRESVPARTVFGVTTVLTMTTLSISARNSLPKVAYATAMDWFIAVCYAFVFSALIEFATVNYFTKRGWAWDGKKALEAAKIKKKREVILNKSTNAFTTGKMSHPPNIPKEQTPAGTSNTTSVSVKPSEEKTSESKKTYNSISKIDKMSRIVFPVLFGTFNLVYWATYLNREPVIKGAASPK
Put plainly: Binding affinity for Gamma-aminobutyric acid A receptor alpha-5-beta-3-gamma-2.

Experiment [8] deals with GABA-A receptor; alpha-1/beta-3/gamma-2 (Homo sapiens) (UniProt P14867+P18507+P28472). Put plainly: Inhibition of GABA-A benzodiazepine receptor alpha-1-beta-3-gamma-2 subunits at 1 uM.

T2 sequence (Q16445 whole entry, one chain of several): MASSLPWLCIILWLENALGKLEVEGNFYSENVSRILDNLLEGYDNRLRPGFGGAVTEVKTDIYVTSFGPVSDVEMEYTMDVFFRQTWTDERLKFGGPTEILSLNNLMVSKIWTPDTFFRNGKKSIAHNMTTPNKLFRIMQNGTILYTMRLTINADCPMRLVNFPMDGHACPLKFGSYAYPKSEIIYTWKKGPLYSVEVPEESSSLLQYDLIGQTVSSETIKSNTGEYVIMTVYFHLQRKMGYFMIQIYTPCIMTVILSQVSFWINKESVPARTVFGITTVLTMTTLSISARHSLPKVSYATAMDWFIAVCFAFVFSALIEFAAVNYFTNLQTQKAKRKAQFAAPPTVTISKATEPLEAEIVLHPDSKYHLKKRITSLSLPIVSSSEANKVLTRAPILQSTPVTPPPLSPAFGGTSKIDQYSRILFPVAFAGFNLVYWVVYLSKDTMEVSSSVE

In the case of `CCOC(=O)c1ncn2c1CN(C)C(=O)c1cc(Br)ccc1-2`, the Ki in experiment [1] worked out at 0.027 µM; in experiment [2], 0.022 µM; in experiment [3], 0.013 µM.

For `C#Cc1ccc2c(c1)C(=O)N1CCC[C@H]1c1c(-c3nc(-c4ccccc4)no3)ncn1-2`, the inhibition in experiment [4] is 4%; in experiment [5], 19%; in experiment [6], 26%; in experiment [8], 33%. Also, in experiment [7], the affinity, expressed as Ki, was 0.455 µM.

Broadly, the Ki is the dissociation constant of the complex between target and ligand, obtained from inhibition or displacement. A high value points to a looser hold on the target. In general, inhibition refers to how much of the control response was suppressed. The low end stands for a weak effect, the high end for a strong effect.
